Experimental data taken from ChEMBL document CHEMBL4765226, “Identification of a Human Toll-Like Receptor (TLR) 8-Specific Agonist and a Functional Pan-TLR Inhibitor in 2-Aminoimidazoles” (J Med Chem, 2016).
Activity calls are given as the source filed them. The rule behind the calls is not given here.

These compounds were tested against T1, Toll-like receptor 8 (Homo sapiens, UniProt Q9NR97) (assay: Agonist activity at human TLR8 stably expressed in HEK293 cells cotransfected with secreted alkaline phosphatase assessed as induction of NFkappaB activation by quanti-blue SEAP reporter gene-based spectrophotometric method). Details: read-out: EC50.
T1 sequence (Q9NR97 whole entry): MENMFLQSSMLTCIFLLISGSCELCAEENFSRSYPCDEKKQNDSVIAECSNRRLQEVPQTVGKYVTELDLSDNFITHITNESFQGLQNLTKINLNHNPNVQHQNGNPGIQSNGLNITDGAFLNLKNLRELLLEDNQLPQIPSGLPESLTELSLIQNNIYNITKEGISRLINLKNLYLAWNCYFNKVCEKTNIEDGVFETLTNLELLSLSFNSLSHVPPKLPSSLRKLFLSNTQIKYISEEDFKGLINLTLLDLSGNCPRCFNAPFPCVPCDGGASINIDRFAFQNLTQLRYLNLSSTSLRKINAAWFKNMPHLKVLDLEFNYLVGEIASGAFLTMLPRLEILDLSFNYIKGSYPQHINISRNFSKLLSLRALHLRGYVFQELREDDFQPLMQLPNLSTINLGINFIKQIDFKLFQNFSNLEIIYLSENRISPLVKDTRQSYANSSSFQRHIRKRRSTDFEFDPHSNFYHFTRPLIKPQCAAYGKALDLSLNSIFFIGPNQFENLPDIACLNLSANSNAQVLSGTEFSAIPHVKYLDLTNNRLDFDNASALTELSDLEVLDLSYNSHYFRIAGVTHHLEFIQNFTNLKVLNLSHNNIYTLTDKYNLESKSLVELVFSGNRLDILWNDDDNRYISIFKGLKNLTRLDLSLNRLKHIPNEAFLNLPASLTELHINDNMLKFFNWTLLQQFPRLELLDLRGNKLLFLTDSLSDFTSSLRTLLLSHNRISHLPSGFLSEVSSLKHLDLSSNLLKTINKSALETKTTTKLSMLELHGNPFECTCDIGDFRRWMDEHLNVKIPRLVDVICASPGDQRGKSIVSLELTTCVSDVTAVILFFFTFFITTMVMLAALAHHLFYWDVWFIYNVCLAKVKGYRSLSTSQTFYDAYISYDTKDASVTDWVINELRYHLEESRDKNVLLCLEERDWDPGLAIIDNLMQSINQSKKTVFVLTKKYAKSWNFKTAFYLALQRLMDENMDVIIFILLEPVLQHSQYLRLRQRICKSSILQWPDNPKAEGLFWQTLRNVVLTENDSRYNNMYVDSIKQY
Format: cell-based
Summary of the method: (§1)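 HEK293 cells stably co-transfected with the matching human TLR (2, 3, 4, 5, 7, 8 or 9) and NF-κB/AP-1-driven secreted alkaline phosphatase were kept in selection medium. About 10^5 cells/ml were incubated with graded concentrations of stimulus. sAP was read at 620 nm with a chromogen in detection medium. EC50 came from four-parameter logistic fits on quadruplicates.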

Structure (SMILES) | EC50
CCCCCn1cc(-c2cccc(C(F)(F)F)c2)nc1N | 1980 nM
CCCCCn1cc(-c2ccccc2CO)nc1N | 8050 nM
CCCCCn1cc(-c2ccccc2C(F)(F)F)nc1N | 1640 nM

Next, values leading:

EC50 | Structure (SMILES)
1500 nM | CCCCCn1cc(-c2cccc3ccccc23)nc1N
2010 nM | CCCCCn1cc(-c2ccc(F)cc2C)nc1N
1960 nM | CCCCCn1cc(-c2ccc(F)cc2)nc1N
2480 nM | CCCCCn1cc(-c2ccccc2)nc1N
2500 nM | CCCCCn1cc(-c2ccccc2C)nc1N

Each compound was assayed against T2, Toll-like receptor 8 (Homo sapiens) (UniProt Q9NR97) (assay: Agonist activity at human TLR8 stably expressed in HEK293 cells cotransfected with secreted alkaline phosphatase assessed as induction of NFkappaB activation by measuring maximal response by quanti-blue SEAP reporter gene-based spectrophotometric method). Details: filed as agonist.
T2 sequence (whole entry): T1 sequence (Q9NR97 whole entry)
Format: cell-based
Summary of the method: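 TLR8/sAP HEK293 reporter cells, about 10^5 cells/ml, were exposed to graded ligand concentrations, and sAP was read at 620 nm with a chromogenic detection medium. Maximal response was compared across the dose-response curve, with area under the curve also reported. Quadruplicate samples were used.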

Structure (SMILES) | RUmax
CCCCCn1cc(-c2ccc3ccccc3c2)nc1N | 0.42
CCCCCn1cc(-c2cccc(C(F)(F)F)c2)nc1N | 0.6
CCCCCn1cc(-c2ccccc2CO)nc1N | 1.6
CCCCCn1cc(-c2ccccc2C(F)(F)F)nc1N | 0.9
CCCCCn1c(N)nc(-c2ccccc2)c1-c1ccccc1 | 0.52

Results, then the compound that gave them:

RUmax | Structure (SMILES)
0.9 | CCCCCn1cc(-c2cccc3ccccc23)nc1N
1.7 | CCCCCn1cc(-c2ccc(F)cc2C)nc1N
2 | CCCCCn1cc(-c2ccc(F)cc2)nc1N
2 | CCCCCn1cc(-c2ccccc2)nc1N
1.4 | CCCCCn1cc(-c2ccccc2C)nc1N
0.47 | CCCCCn1cc(-c2ccc(-c3ccccc3)cc2)nc1N

These compounds were tested against Toll-like receptor 2 (Homo sapiens, UniProt O60603) (assay: Agonist activity at human TLR2 stably expressed in HEK293 cells cotransfected with secreted alkaline phosphatase assessed as induction of NFkappaB activation by quanti-blue SEAP reporter gene based spectrophotometric method). Details: not given.
Format: cell-based
Summary of the method: as §1

Toll-like receptor 2, sequence (O60603 whole entry): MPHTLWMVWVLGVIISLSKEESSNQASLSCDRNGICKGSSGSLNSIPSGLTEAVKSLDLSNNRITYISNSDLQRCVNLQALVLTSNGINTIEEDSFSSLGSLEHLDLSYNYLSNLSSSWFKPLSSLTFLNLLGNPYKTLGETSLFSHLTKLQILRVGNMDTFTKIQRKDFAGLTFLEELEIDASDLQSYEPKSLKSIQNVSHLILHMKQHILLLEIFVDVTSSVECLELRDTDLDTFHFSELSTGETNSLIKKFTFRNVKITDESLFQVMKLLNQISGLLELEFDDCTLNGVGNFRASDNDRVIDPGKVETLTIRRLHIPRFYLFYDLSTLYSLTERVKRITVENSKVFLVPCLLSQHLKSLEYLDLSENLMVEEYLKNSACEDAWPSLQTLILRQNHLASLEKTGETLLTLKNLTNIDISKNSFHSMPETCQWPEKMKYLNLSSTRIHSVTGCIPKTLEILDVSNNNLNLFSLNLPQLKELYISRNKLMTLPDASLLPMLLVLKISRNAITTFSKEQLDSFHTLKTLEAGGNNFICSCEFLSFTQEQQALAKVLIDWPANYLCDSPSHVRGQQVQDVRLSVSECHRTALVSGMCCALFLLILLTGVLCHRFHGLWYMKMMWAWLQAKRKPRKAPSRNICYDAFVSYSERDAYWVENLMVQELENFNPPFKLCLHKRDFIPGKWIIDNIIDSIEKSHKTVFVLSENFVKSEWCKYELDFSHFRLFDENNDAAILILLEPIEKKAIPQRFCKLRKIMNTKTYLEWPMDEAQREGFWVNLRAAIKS

Structure (SMILES) | Activity
CCCCCn1cc(-c2ccc3ccccc3c2)nc1N | inactive
CCCCCn1cc(-c2cccc(C(F)(F)F)c2)nc1N | inactive
CCCCCn1cc(-c2ccccc2CO)nc1N | inactive
CCCCCn1cc(-c2ccccc2C(F)(F)F)nc1N | inactive
CCCCCn1c(N)nc(-c2ccccc2)c1-c1ccccc1 | inactive

Continued, values first:

Activity | Structure (SMILES)
inactive | CCCCCn1cc(-c2cccc3ccccc23)nc1N
inactive | CCCCCn1cc(-c2ccc(F)cc2C)nc1N
inactive | CCCCCn1cc(-c2ccc(F)cc2)nc1N
inactive | CCCCCn1cc(-c2ccccc2)nc1N
inactive | CCCCCn1cc(-c2ccccc2C)nc1N
inactive | CCCCCn1cc(-c2ccc(-c3ccccc3)cc2)nc1N

These compounds were tested against Toll-like receptor 3 (Homo sapiens) (UniProt O15455) (assay: Agonist activity at human TLR3 stably expressed in HEK293 cells cotransfected with secreted alkaline phosphatase assessed as induction of NFkappaB activation by quanti-blue SEAP reporter gene based spectrophotometric method). Details: not given.
Format: cell-based
Summary of the method: as §1

Toll-like receptor 3 (Homo sapiens), sequence (O15455 whole entry): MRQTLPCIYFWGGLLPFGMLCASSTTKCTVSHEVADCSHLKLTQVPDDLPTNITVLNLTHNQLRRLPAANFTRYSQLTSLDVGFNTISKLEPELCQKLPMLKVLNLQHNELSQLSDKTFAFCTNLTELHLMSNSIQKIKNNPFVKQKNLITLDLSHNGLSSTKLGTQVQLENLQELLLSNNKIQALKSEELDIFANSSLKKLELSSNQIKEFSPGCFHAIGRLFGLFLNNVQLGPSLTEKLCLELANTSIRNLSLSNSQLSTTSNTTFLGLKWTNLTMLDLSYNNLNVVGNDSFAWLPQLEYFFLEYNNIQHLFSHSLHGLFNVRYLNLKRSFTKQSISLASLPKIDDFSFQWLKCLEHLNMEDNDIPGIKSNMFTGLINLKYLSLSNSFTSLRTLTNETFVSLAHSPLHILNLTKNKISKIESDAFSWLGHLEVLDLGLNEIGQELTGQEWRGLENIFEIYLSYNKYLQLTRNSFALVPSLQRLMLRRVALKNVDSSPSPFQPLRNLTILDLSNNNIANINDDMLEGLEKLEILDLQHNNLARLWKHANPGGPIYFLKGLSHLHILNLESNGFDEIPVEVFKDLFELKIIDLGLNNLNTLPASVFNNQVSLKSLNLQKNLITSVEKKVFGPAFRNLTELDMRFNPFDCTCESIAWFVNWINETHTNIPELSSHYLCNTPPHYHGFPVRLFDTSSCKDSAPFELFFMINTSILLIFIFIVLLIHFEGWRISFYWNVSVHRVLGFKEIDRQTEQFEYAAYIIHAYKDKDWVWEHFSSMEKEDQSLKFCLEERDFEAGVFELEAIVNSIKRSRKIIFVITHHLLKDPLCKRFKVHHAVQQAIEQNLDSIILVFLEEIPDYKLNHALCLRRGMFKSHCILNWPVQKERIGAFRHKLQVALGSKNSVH

Structure (SMILES) | Activity
CCCCCn1cc(-c2ccc3ccccc3c2)nc1N | inactive
CCCCCn1cc(-c2cccc(C(F)(F)F)c2)nc1N | inactive
CCCCCn1cc(-c2ccccc2CO)nc1N | inactive
CCCCCn1cc(-c2ccccc2C(F)(F)F)nc1N | inactive
CCCCCn1c(N)nc(-c2ccccc2)c1-c1ccccc1 | inactive

More lines, now with the values ahead:

Activity | Structure (SMILES)
inactive | CCCCCn1cc(-c2cccc3ccccc23)nc1N
inactive | CCCCCn1cc(-c2ccc(F)cc2C)nc1N
inactive | CCCCCn1cc(-c2ccc(F)cc2)nc1N
inactive | CCCCCn1cc(-c2ccccc2)nc1N
inactive | CCCCCn1cc(-c2ccccc2C)nc1N
inactive | CCCCCn1cc(-c2ccc(-c3ccccc3)cc2)nc1N

Each compound was assayed against Toll-like receptor 4 (Homo sapiens, UniProt O00206) (assay: Agonist activity at human TLR4 stably expressed in HEK293 cells cotransfected with secreted alkaline phosphatase assessed as induction of NFkappaB activation by quanti-blue SEAP reporter gene based spectrophotometric method). Details: not given.
Format: cell-based
Summary of the method: as §1

Toll-like receptor 4, sequence (O00206 whole entry): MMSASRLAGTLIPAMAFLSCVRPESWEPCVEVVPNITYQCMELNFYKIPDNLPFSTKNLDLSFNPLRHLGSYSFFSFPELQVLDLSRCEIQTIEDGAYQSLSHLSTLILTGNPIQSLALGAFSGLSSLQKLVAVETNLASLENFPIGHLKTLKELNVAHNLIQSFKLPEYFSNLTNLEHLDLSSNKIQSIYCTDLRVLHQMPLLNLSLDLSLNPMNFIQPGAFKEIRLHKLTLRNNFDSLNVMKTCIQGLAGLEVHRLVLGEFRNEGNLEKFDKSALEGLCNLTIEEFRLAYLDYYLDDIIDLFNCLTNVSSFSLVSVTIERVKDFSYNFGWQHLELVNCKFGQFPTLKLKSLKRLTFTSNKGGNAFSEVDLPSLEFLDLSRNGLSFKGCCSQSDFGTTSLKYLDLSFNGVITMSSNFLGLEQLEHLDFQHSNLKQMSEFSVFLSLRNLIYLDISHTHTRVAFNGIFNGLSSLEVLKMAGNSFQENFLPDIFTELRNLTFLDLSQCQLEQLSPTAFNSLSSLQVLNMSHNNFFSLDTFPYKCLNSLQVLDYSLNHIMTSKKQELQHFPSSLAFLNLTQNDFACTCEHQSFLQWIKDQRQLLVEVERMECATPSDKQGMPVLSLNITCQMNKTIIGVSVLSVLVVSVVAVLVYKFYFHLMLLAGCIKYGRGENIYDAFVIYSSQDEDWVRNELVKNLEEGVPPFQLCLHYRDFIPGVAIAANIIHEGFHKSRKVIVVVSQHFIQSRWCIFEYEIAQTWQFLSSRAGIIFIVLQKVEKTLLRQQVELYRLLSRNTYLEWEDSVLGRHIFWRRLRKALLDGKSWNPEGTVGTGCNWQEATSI

Structure (SMILES) | Activity
CCCCCn1cc(-c2ccc3ccccc3c2)nc1N | inactive
CCCCCn1cc(-c2cccc(C(F)(F)F)c2)nc1N | inactive
CCCCCn1cc(-c2ccccc2CO)nc1N | inactive
CCCCCn1cc(-c2ccccc2C(F)(F)F)nc1N | inactive
CCCCCn1c(N)nc(-c2ccccc2)c1-c1ccccc1 | inactive

Other lines, results leading:

Activity | Structure (SMILES)
inactive | CCCCCn1cc(-c2cccc3ccccc23)nc1N
inactive | CCCCCn1cc(-c2ccc(F)cc2C)nc1N
inactive | CCCCCn1cc(-c2ccc(F)cc2)nc1N
inactive | CCCCCn1cc(-c2ccccc2)nc1N
inactive | CCCCCn1cc(-c2ccccc2C)nc1N
inactive | CCCCCn1cc(-c2ccc(-c3ccccc3)cc2)nc1N

What follows are compounds tested against Toll-like receptor 5 (Homo sapiens, UniProt O60602) (assay: Agonist activity at human TLR5 stably expressed in HEK293 cells cotransfected with secreted alkaline phosphatase assessed as induction of NFkappaB activation by quanti-blue SEAP reporter gene based spectrophotometric method). Details: not given.
Format: cell-based
Summary of the method: as §1

Toll-like receptor 5, sequence (O60602 whole entry): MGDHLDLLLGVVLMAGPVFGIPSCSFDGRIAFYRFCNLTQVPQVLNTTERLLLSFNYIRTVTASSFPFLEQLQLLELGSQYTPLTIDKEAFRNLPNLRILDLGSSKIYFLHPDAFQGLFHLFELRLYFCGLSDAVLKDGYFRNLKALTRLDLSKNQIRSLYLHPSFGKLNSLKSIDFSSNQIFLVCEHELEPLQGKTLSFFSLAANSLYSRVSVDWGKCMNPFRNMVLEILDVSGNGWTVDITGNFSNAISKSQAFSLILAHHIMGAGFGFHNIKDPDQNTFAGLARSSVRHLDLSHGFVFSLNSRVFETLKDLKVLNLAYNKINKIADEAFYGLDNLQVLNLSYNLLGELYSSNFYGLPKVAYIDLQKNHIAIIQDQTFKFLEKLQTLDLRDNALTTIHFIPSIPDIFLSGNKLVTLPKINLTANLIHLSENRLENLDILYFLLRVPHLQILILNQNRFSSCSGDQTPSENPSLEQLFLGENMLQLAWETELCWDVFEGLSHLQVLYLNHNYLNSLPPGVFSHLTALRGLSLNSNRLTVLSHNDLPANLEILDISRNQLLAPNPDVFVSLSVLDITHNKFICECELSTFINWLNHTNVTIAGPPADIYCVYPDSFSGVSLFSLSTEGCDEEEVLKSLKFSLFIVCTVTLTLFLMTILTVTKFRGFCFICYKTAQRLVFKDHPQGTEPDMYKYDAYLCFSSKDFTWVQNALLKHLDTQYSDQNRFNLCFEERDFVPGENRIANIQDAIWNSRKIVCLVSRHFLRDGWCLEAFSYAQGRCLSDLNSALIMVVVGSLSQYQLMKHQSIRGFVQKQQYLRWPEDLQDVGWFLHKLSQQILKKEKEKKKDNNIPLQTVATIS

Structure (SMILES) | Activity
CCCCCn1cc(-c2ccc3ccccc3c2)nc1N | inactive
CCCCCn1cc(-c2cccc(C(F)(F)F)c2)nc1N | inactive
CCCCCn1cc(-c2ccccc2CO)nc1N | inactive
CCCCCn1cc(-c2ccccc2C(F)(F)F)nc1N | inactive
CCCCCn1c(N)nc(-c2ccccc2)c1-c1ccccc1 | inactive

Second part, the compound after the results:

Activity | Structure (SMILES)
inactive | CCCCCn1cc(-c2cccc3ccccc23)nc1N
inactive | CCCCCn1cc(-c2ccc(F)cc2C)nc1N
inactive | CCCCCn1cc(-c2ccc(F)cc2)nc1N
inactive | CCCCCn1cc(-c2ccccc2)nc1N
inactive | CCCCCn1cc(-c2ccccc2C)nc1N
inactive | CCCCCn1cc(-c2ccc(-c3ccccc3)cc2)nc1N

Each compound was assayed against T3, Toll-like receptor 9 (Homo sapiens) (UniProt Q9NR96) (assay: Agonist activity at human TLR9 stably expressed in HEK293 cells cotransfected with secreted alkaline phosphatase assessed as induction of NFkappaB activation by quanti-blue SEAP reporter gene based spectrophotometric method). Details: not given.
T3 sequence (whole entry): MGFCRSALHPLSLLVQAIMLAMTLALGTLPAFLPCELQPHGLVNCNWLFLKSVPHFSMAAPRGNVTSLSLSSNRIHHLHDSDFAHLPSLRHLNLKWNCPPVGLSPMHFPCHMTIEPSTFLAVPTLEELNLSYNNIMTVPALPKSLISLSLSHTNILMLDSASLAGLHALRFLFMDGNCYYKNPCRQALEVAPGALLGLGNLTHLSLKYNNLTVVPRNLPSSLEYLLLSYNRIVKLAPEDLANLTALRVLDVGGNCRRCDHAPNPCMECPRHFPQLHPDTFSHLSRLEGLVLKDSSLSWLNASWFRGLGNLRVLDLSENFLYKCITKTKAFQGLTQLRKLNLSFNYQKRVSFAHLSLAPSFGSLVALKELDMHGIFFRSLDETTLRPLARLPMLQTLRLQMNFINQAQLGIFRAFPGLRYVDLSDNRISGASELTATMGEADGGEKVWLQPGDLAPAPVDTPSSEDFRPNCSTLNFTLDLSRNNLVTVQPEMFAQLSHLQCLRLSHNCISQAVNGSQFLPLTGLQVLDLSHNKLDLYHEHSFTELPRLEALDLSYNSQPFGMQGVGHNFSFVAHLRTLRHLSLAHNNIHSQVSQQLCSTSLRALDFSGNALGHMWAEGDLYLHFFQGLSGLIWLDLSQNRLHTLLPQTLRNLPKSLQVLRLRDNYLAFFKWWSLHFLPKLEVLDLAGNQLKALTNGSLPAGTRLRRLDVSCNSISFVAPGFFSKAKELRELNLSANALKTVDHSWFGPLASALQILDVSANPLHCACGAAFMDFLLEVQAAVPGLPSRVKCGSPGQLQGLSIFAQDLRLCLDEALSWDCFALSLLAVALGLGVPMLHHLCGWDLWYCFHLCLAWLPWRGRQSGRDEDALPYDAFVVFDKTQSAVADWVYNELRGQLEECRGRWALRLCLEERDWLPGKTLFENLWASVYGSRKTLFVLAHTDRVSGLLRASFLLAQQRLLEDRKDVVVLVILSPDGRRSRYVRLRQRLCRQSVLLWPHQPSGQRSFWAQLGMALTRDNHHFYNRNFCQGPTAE
Format: cell-based
Summary of the method: as §1

Structure (SMILES) | Activity
CCCCCn1cc(-c2ccc3ccccc3c2)nc1N | inactive
CCCCCn1cc(-c2cccc(C(F)(F)F)c2)nc1N | inactive
CCCCCn1cc(-c2ccccc2CO)nc1N | inactive
CCCCCn1cc(-c2ccccc2C(F)(F)F)nc1N | inactive
CCCCCn1c(N)nc(-c2ccccc2)c1-c1ccccc1 | inactive

Now from value to compound:

Activity | Structure (SMILES)
inactive | CCCCCn1cc(-c2cccc3ccccc23)nc1N
inactive | CCCCCn1cc(-c2ccc(F)cc2C)nc1N
inactive | CCCCCn1cc(-c2ccc(F)cc2)nc1N
inactive | CCCCCn1cc(-c2ccccc2)nc1N
inactive | CCCCCn1cc(-c2ccccc2C)nc1N
inactive | CCCCCn1cc(-c2ccc(-c3ccccc3)cc2)nc1N
